Test results from ChEMBL document CHEMBL1145471, “Small molecule regulators of autophagy identified by an image-based high-throughput screen” (Proc Natl Acad Sci U S A, 2007).
Activity calls are given as the source filed them. The calls are words filed in the database; no cut-off is given here.

Assays:
H4 [1] = test: Increase in light chain 3-GFP+ autophagosome vesicle number per cell in human H4 cells at 7.2 uM after 24 hrs by high throughput fluorescence microscopy relative to control; type: functional
Summary of the method: (§1)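 H4 cells stably expressing LC3-GFP were grown in DMEM with 10% FBS and 2 mM L-glutamine at 37°C, 5% CO2. They were exposed to each compound for 24 h, with DMSO as negative and rapamycin as positive control. Cells were then fixed in 4% paraformaldehyde and stained with 3 μg/ml DAPI. High-throughput fluorescence imaging scored LC3-GFP spot number, size and intensity, expressed relative to DMSO. Mean ± SD of triplicates; experiments repeated three times.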

H4 [2] = test: Increase in light chain 3-GFP+ autophagosome vesicle area per cell in human H4 cells at 7.2 uM after 24 hrs by high throughput fluorescence microscopy relative to control; type: functional
Summary of the method: (§2)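 H4 cells stably expressing LC3-GFP, seeded in 96-well plates and exposed to compound for 24 h; screening concentrations were 3–12 μM, with rapamycin 0.22 μM and bafilomycin A1 0.40 μM. Cells fixed in 4% paraformaldehyde and stained with 3 μg/ml DAPI. Number, size and intensity of LC3-GFP spots measured by high-throughput fluorescence microscopy and expressed as percent of DMSO-treated wells. Rapamycin was the positive control. Triplicate wells, mean ± SD; experiments repeated three times.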

H4 [3] = test: Increase in light chain 3-GFP+ autophagosome vesicle intensity per cell in human H4 cells at 7.2 uM after 24 hrs by high throughput fluorescence microscopy relative to control; type: functional; summary of the method: as §1
H4 [4] = test: Effect on FYVE-RFP+ vesicle intensity per cell in human H4 cells after 2 hrs relative to control; type: functional; design: concentration or dose not given beside the values
Summary of the method: (§3)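 H4 cells stably expressing FYVE-RFP (H4-FYVE), grown in DMEM with 10% FBS, penicillin/streptomycin and 2 mM L-glutamine at 37°C, 5% CO2, seeded in 96-well plates and exposed to compound. Fixed in 4% paraformaldehyde, nuclei stained with 3 μg/ml DAPI, FYVE-RFP+ vesicles quantified by high-throughput fluorescence microscopy against DMSO control. Triplicate wells, mean ± SD.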

H4 [5] = test: Effect on FYVE-RFP+ vesicle intensity per cell in human H4 cells after 4 hrs relative to control; type: functional; design: concentration or dose not given beside the values; summary of the method: as §3
H4 [6] = test: Effect on FYVE-RFP+ vesicle intensity per cell in human H4 cells after 8 hrs relative to control; type: functional; design: concentration or dose not given beside the values; summary of the method: as §3
H4 [7] = test: Increase in long-lived protein degradation in human H4 cells after 1 hr relative to control; type: functional; design: concentration or dose not given beside the values
H4 [8] = test: Increase in long-lived protein degradation in human H4 cells after 2 hrs relative to control; type: functional; design: concentration or dose not given beside the values
H4 [9] = test: Increase in long-lived protein degradation in human H4 cells after 4 hrs relative to control; type: functional; design: concentration or dose not given beside the values
H4 [10] = test: Increase in long-lived protein degradation in human H4 cells after 24 hrs relative to control; type: functional; design: concentration or dose not given beside the values
H4 [11] = test: Induction of light chain 3-GFP level in human H4 cells at 7.2 uM after 24 hrs by high throughput fluorescence microscopy relative to control; type: functional
Summary of the method: (§4)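 H4 cells stably expressing LC3-GFP, grown in DMEM with 10% FBS, penicillin/streptomycin and 2 mM L-glutamine at 37°C, 5% CO2. Cells were seeded in 96-well plates and exposed to library compounds at 3–12 μM for 24 h, then fixed in 4% paraformaldehyde and stained with 3 μg/ml DAPI. LC3-GFP spot number, size and intensity were measured by high-throughput fluorescence microscopy and expressed relative to DMSO. Triplicates, mean ± SD.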

H4 [12] = test: Increase in light chain 3-GFP+ autophagosome vesicle area per cell in human H4 cells at 3.3 uM after 24 hrs by high throughput fluorescence microscopy relative to control; type: functional
Summary of the method: (§5)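 H4 cells stably expressing LC3-GFP, seeded in 96-well plates and exposed to compound for 24 h; fixed in 4% paraformaldehyde, nuclei stained with 3 μg/ml DAPI. Automated fluorescence microscopy scored number, size and intensity of LC3-GFP spots; values expressed relative to DMSO-treated wells, rapamycin positive control. Triplicate wells, mean ± SD; experiments repeated three times.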

H4 [13] = test: Increase in light chain 3-GFP+ autophagosome vesicle number per cell in human H4 cells at 3.3 uM after 24 hrs by high throughput fluorescence microscopy relative to control; type: functional; summary of the method: as §5
H4 [14] = test: Increase in light chain 3-GFP+ autophagosome vesicle intensity per cell in human H4 cells at 3.3 uM after 24 hrs by high throughput fluorescence microscopy relative to control; type: functional; summary of the method: as §5
H4 [15] = test: Decrease in FYVE-RFP+ vesicle intensity per cell in human H4 cells after 2 hrs relative to control; type: functional; design: concentration or dose not given beside the values; summary of the method: as §3
H4 [16] = test: Decrease in FYVE-RFP+ vesicle intensity per cell in human H4 cells after 4 hrs relative to control; type: functional; design: concentration or dose not given beside the values; summary of the method: as §3
H4 [17] = test: Decrease in FYVE-RFP+ vesicle intensity per cell in human H4 cells after 8 hrs relative to control; type: functional; design: concentration or dose not given beside the values; summary of the method: as §3
H4 [18] = test: Induction of light chain 3-GFP level in human H4 cells at 3.3 uM after 24 hrs by high throughput fluorescence microscopy relative to control; type: functional
Summary of the method: (§6)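 H4 cells stably expressing LC3-GFP, kept in DMEM/10% FBS at 37°C, 5% CO2, were seeded in 96-well plates and exposed to compound for 24 h. Cells were then fixed in 4% paraformaldehyde and stained with 3 μg/ml DAPI. Automated fluorescence microscopy scored the number, size and intensity of LC3-GFP spots. Values are percent of DMSO wells, in triplicate, mean ± SD. Rapamycin served as positive control.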

H4 [19] = test: Increase in ratio of light chain 3 subunit 2 to light chain 3 subunit 1 in human H4 cells at 4.8 uM after 4 hrs by Western blot; type: functional, cell-based
Summary of the method: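 H4 cells were treated with each compound for 4 h, then lysed. Lysates were immunoblotted with anti-LC3 antibody, with actin as loading control. LC3II and LC3I bands were compared as an LC3II/LC3I ratio.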

[20] = target: Serine/threonine-protein kinase mTOR (Homo sapiens, UniProt P42345); test: Effect on mTOR phosphorylation in human H4 cells at 4.8 uM after 4 hrs; type: cell-based
Summary of the method: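 H4 cells exposed to compound for 4 h. Lysates analysed by Western blot with anti-phospho and anti-total mTOR antibodies, with actin as loading control. Rapamycin served as reference.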

H4 [21] = test: Increase in light chain 3-GFP+ autophagosome vesicle number per cell in human H4 cells at 4.8 uM after 24 hrs by high throughput fluorescence microscopy relative to control; type: functional; summary of the method: as §1
H4 [22] = test: Increase in light chain 3-GFP+ autophagosome vesicle area per cell in human H4 cells at 4.8 uM after 24 hrs by high throughput fluorescence microscopy relative to control; type: functional; summary of the method: as §2
H4 [23] = test: Increase in light chain 3-GFP+ autophagosome vesicle intensity per cell in human H4 cells at 4.8 uM after 24 hrs by high throughput fluorescence microscopy relative to control; type: functional; summary of the method: as §1
H4 [24] = test: Increase in FYVE-RFP+ vesicle intensity per cell in human H4 cells after 2 hrs relative to control; type: functional; design: concentration or dose not given beside the values; summary of the method: as §3
H4 [25] = test: Increase in FYVE-RFP+ vesicle intensity per cell in human H4 cells after 4 hrs relative to control; type: functional; design: concentration or dose not given beside the values; summary of the method: as §3
H4 [26] = test: Increase in FYVE-RFP+ vesicle intensity per cell in human H4 cells after 8 hrs relative to control; type: functional; design: concentration or dose not given beside the values; summary of the method: as §3
H4 [27] = test: Induction of light chain 3-GFP level in human H4 cells at 4.8 uM after 24 hrs by high throughput fluorescence microscopy relative to control; type: functional; summary of the method: as §4
H4 [28] = test: Increase in light chain 3-GFP+ autophagosome vesicle area per cell in human H4 cells at 5.7 uM after 24 hrs by high throughput fluorescence microscopy relative to control; type: functional; summary of the method: as §5
H4 [29] = test: Increase in light chain 3-GFP+ autophagosome vesicle number per cell in human H4 cells at 5.7 uM after 24 hrs by high throughput fluorescence microscopy relative to control; type: functional; summary of the method: as §6
H4 [30] = test: Increase in light chain 3-GFP+ autophagosome vesicle intensity per cell in human H4 cells at 5.7 uM after 24 hrs by high throughput fluorescence microscopy relative to control; type: functional; summary of the method: as §5
H4 [31] = test: Induction of light chain 3-GFP level in human H4 cells at 5.7 uM after 24 hrs by high throughput fluorescence microscopy relative to control; type: functional; summary of the method: as §6
H4 [32] = test: Increase in light chain 3-GFP+ autophagosome vesicle number per cell in human H4 cells at 6.6 uM after 24 hrs by high throughput fluorescence microscopy relative to control; type: functional; summary of the method: as §1
H4 [33] = test: Increase in light chain 3-GFP+ autophagosome vesicle area per cell in human H4 cells at 6.6 uM after 24 hrs by high throughput fluorescence microscopy relative to control; type: functional; summary of the method: as §2
H4 [34] = test: Increase in light chain 3-GFP+ autophagosome vesicle intensity per cell in human H4 cells at 6.6 uM after 24 hrs by high throughput fluorescence microscopy relative to control; type: functional; summary of the method: as §1
H4 [35] = test: Induction of light chain 3-GFP level in human H4 cells at 6.6 uM after 24 hrs by high throughput fluorescence microscopy relative to control; type: functional; summary of the method: as §4
H4 [36] = test: Induction of light chain 3-GFP level in human H4 cells at 4.4 uM after 24 hrs by high throughput fluorescence microscopy relative to control; type: functional; summary of the method: as §4
H4 [37] = test: Increase in light chain 3-GFP+ autophagosome vesicle area per cell in human H4 cells at 4.4 uM after 24 hrs by high throughput fluorescence microscopy relative to control; type: functional; summary of the method: as §2
H4 [38] = test: Increase in light chain 3-GFP+ autophagosome vesicle intensity per cell in human H4 cells at 4.4 uM after 24 hrs by high throughput fluorescence microscopy relative to control; type: functional; summary of the method: as §1
H4 [39] = test: Induction of autophagy in human H4 cells; type: functional, cell-based
H4 [40] = test: Increase in light chain 3-GFP+ autophagosome vesicle number per cell in human H4 cells at 4.4 uM after 24 hrs by high throughput fluorescence microscopy relative to control; type: functional; summary of the method: as §1

| Structure (SMILES) | Activity (H4 [4]) [%] | Activity (H4 [5]) [%] | Activity (H4 [6]) [%] | Activity (H4 [7]) [%] | Activity (H4 [8]) [%] | Activity (H4 [9]) [%] | Activity (H4 [10]) [%] | further results |
| --- | --- | --- | --- | --- | --- | --- | --- | --- |
| COC(=O)c1c(C)[nH]c(C)c1C(=O)c1ccccc1Cc1ccccc1 | 99.43 | 78.17 | 87.62 | 101.34 | 111.04 | 97.03 | 90.97 | Activity (H4 [1]): 161.73%; Activity (H4 [2]): 18010%; Activity (H4 [3]): 200.83%; Activity (H4 [11]): 132.45% |
| COc1cc2c3cc1Oc1c(OC)c(OC)cc4c1[C@@H](Cc1ccc(OC(=O)c5ccc([N+](=O)[O-])cc5)c(c1)Oc1ccc(cc1)C[C@@H]3N(C)CC2)N(C)CC4 [E6 BERBAMINE] |  |  |  | 100.96 | 91.62 | 96.53 | 93.45 | Activity (H4 [12]): 693.82%; Activity (H4 [13]): 389.35%; Activity (H4 [14]): 2447.47%; Activity (H4 [15]): 59.73%; Activity (H4 [16]): 54.54%; Activity (H4 [17]): 58.69%; Activity (H4 [18]): 131.16% |
| COC(=O)C1=C(C)NC(C)=C(C(=O)OCCN(C)Cc2ccccc2)C1c1cccc([N+](=O)[O-])c1 (centres undefined) [NICARDIPINE] |  |  |  | 84.62 | 126.59 | 122.6 | 121.03 | Activity (H4 [19]): Active; Activity [20]: inactive; Activity (H4 [21]): 169.02%; Activity (H4 [22]): 197.46%; Activity (H4 [23]): 229.64%; Activity (H4 [24]): 132.05%; Activity (H4 [25]): 112.51%; Activity (H4 [26]): 104.77%; Activity (H4 [27]): 131.58% |
| CC(C)(O)[C@H]1O[C@H]2CC[C@@]3(C)[C@@](O)(CC[C@H]4Cc5c([nH]c6ccccc56)[C@@]43C)C2=CC1=O [PAXILLINE] | 100.56 | 52.37 | 56.82 | 100.56 | 112.34 | 106.27 | 102.35 | Activity (H4 [28]): 185.52%; Activity (H4 [29]): 162.66%; Activity (H4 [30]): 205.83%; Activity (H4 [31]): 119.79% |
| CCCNCC(O)COc1ccccc1C(=O)CCc1ccccc1 (centres undefined) [PROPAFENONE] | 114.69 | 78.75 | 62.87 | 114.56 | 113.22 | 99.78 | 102.73 | Activity (H4 [32]): 210.4%; Activity (H4 [33]): 271.21%; Activity (H4 [34]): 385.97%; Activity (H4 [35]): 99.88% |
| CC/C(=C(\c1ccccc1)c1ccc(OCCN(C)C)cc1)c1ccccc1 [TAMOXIFEN] | 77.66 | 71.55 | 85.37 | 70.67 | 101.24 | 105.85 | 114.97 | Activity (H4 [36]): 91.2%; Activity (H4 [37]): 376.53%; Activity (H4 [38]): 585.87%; Activity (H4 [39]): inactive; Activity (H4 [40]): 291.52% |
